Results from different studies.
Protocols differ between the studies behind these lines.
Target: Histone deacetylase 1 (HDAC1, Homo sapiens, UniProt Q13547)

Structure (SMILES)	test	quantity	result
O=C(NO)c1ccc(NC(=O)C2(c3ccc(Cl)cc3)CCCC2)c(F)c1	enzyme activity, inhibitor	IC50	774 nM
CCCC[C@H](NC(=O)C1CN(C)C1)c1ncc(-c2cc3ccccc3nc2OC)[nH]1	enzyme activity, inhibitor	IC50	68 nM
CC(C)C[C@H]1CC(=O)N[C@@H](C)C(=O)N[C@@H](CCCCCC(=O)O)C(=O)N[C@@H](Cc2c[nH]c3ccccc23)C(=O)N1	enzyme activity, inhibitor	IC50	100 nM
O=C(NO)c1ccc(NC(=O)C2(c3ccccc3)CCOCC2)c(F)c1	enzyme activity, inhibitor	IC50	73 nM
C=CCC[C@@H]1NC(=O)[C@H]2CCCN2C(=O)[C@H](Cc2ccccc2)NC(=O)C(C)(C)NC1=O	enzyme activity, inhibitor	IC50	> 300000 nM
O=C(NO)c1ccc(NC(=O)C2(c3ccc(C(F)(F)F)c(F)c3)CCCC2)cc1	enzyme activity, inhibitor	IC50	222 nM
CCCON(Cc1ccc(C(=O)NO)cc1)C(=O)Nc1ccc(N(C)C)cc1	enzyme activity, inhibitor, fluorescence	IC50	715 nM
Cc1nc2ccccc2n1Cc1ccc(C(=O)NO)cn1	enzyme activity, inhibitor	IC50	27900 nM
C/C=C1\NC(=O)[C@H]2CSSCC/C=C/[C@H](CC(=O)N[C@H](C(C)C)C(=O)N2)OC(=O)[C@H](C(C)C)NC1=O	cell-free assay	Kd	3.17 nM
CCCON(Cc1ccc(C(=O)NO)cc1)C(=O)Nc1ccccc1	enzyme activity, inhibitor, fluorescence	IC50	742 nM
CCC[C@H](NC(=O)C1CN(C)C1)c1ncc(-c2cc3ccccc3nc2OC)[nH]1	enzyme activity, inhibitor, fluorescence	IC50	280 nM
O=C(CCCCCCC(=O)Nc1ccc([C@H]2O[C@@H](CSc3nc(-c4ccccc4)c(-c4ccccc4)o3)C[C@@H](c3ccc(CO)cc3)O2)cc1)NO	cell-free assay	Kd	> 30200 nM
